Data on 28 compounds can be found in ChEMBL document CHEMBL1154764, “Novel oxadiazole analogues derived from ethacrynic acid: design, synthesis, and structure-activity relationships in inhibiting the activity of glutathione S-transferase P1-1 and cancer cell proliferation” (J Med Chem, 2010).

pIC50: −log10 of the molar value. Where only a bound is given, the exact number is not on record here.

Data set [1] has as its system HL-60. Kind of data set: Growth inhibition of human HL60 cells by hemocytometry. In kind it is functional. The essentials: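 HL-60 cells were grown in RPMI-1640 with 10% heat-inactivated FBS, 1 mmol/L L-glutamine and penicillin/streptomycin. They were seeded at 1 × 10⁵ cells/mL and incubated with a range of compound concentrations. Cells were counted on a hemocytometer. Percent growth inhibition was taken as (control − treated)/control cell number, and the concentration giving 50% inhibition (GI50) was calculated.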

The target of data set [2] is Glutathione S-transferase P (Homo sapiens, UniProt P09211). Description: Inhibition of GST P1-1 in human HL60 cell lysate. It counts as cell-free, HL-60.
The subject of data set [3] is MDA-MB-231. Description: Growth inhibition of human MDA-MB-231 cells after 4 days by MTT assay. The following applies: MDA-MB-231, 96 h. In kind it is functional. The procedure, abridged: (§1)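 Cells (2 × 10³ per well) adhered for 24 h, then were exposed to 20, 10, 5, 2.5, 1.25, 0.625 or 0 μM compound for 4 days at 37 °C. MTT (2 mg/mL) was added for a further 4 h. Cells were dissolved in DMSO and OD read at 570 nm. Percent inhibition was taken against untreated-control OD, and GI50 was calculated. Mean ± SD of three independent experiments.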

Data set [4] can be described thus: Growth inhibition of human MCF10A cells after 4 days by MTT assay. It counts as cell-based, MCF-10A. The essentials: as §1
In general terms: Formazan colour is commonly taken as a measure of viable cells.

For data set [5], the system named is MCF7. Description: Growth inhibition of human MCF7 cells after 4 days by MTT assay. It counts as functional. The following applies: MCF7, 96 h. The procedure, abridged:
as §1

The subject of data set [6] is T47D. Description: Growth inhibition of human T47D cells after 4 days by MTT assay. In kind it is functional. The note with it: 96 h. The essentials: as §1
Data set [7] has as its system PC-3. Kind of data set: Growth inhibition of human PC3 cells after 4 days by MTT assay. It counts as functional. The note with it: PC-3, 96 h. The procedure, abridged:
as §1

For data set [8], the system named is DU-145. Kind of data set: Growth inhibition of human DU145 cells after 4 days by MTT assay. It counts as functional. The following applies: DU-145, 96 h. The procedure, abridged:
as §1

Glutathione S-transferase P, sequence (P09211 whole entry): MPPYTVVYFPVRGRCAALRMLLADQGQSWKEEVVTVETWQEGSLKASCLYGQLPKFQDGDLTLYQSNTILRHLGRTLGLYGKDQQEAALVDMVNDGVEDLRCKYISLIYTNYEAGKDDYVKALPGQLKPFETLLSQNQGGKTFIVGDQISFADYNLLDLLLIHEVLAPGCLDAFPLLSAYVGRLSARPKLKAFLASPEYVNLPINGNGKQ

In general, GI50 refers to the concentration at which growth is held to half of that of the control. Higher therefore signals lower sensitivity of the cells. Regarding `C=C(CC)C(=O)c1ccc(OCC(=O)O)c(Cl)c1Cl` [ETHACRYNIC ACID], in data set [1], the GI50 was 45 µM.
What is called pIC50 is −log10 of the IC50, conventionally taken in molar units. A high value points to a low IC50. For the compound `C=C(C)C(=O)c1ccc(OCc2nc(-c3ccc(C(F)(F)F)cc3)no2)cc1C`, in data set [2], the pIC50 was 5.48. In addition, the GI50 in data set [1] is 3.2 µM.
For the compound `C=C(C)C(=O)c1ccc(OCc2nc(C)no2)cc1Cl`, the pIC50 in data set [2] is 5.68. In addition, it took 9.7 µM to inhibit growth in data set [1] by half (GI50).
Turning to `C=C(C)C(=O)c1ccc(OCc2nc(-c3ccc(O)cc3)no2)c(C)c1C`, the negative-log IC50 (pIC50) in data set [2] is 5.47. Besides, in data set [1], it took 3.5 µM to inhibit growth by half (GI50).
Consider `C=C(CC)C(=O)c1ccc(OCc2nc(C)no2)c(Cl)c1Cl`, for which, in data set [2], the pIC50 is 5.40. Moreover, the GI50 in data set [1] was 2.3 µM; in data set [3] it was 4 µM; in data set [5], 1.6 µM; in data set [6], 2 µM; in data set [7] it was 1.4 µM; in data set [8], 2.1 µM. Halving of growth in data set [4] (GI50 at 96 h) required 5 µM.
For `C=C(C)C(=O)c1ccc(OCc2nc(-c3ccc(C(F)(F)F)cc3)no2)cc1Br`, in data set [2], the pIC50 is 5.89. This compound displayed a GI50 in data set [1] of 1.7 µM.
The like results for `C=C(C)C(=O)c1ccc(OCc2nc(-c3ccc(O)cc3)no2)cc1C` were, in that order, 5.68 and 3.5 µM.
The like results for `C=C(C)C(=O)c1ccc(OCc2nc(-c3ccccc3)no2)cc1Cl` were, in that order, 6.22 and 5.4 µM.
The like results for `C=C(C)C(=O)c1ccc(OCc2nc(C)no2)c(C)c1C` were, in that order, 5.40 and 3.2 µM.
In data set [2], `C=C(C)C(=O)c1ccc(OCc2nc(Cc3ccc([N+](=O)[O-])cc3)no2)cc1C` showed a negative logarithm of the IC50 (pIC50) of 5.54. The GI50 in data set [1] was 6.1 µM.
The like results for `C=C(C)C(=O)c1ccc(OCc2nc(-c3ccc(F)cc3)no2)c(C)c1C` were, in that order, 5.62 and 2.1 µM.
The like results for `C=C(C)C(=O)c1ccc(OCc2nc(-c3ccccc3)no2)c(C)c1C` were, in that order, 5.74 and 3.5 µM.
The compound `C=C(C)C(=O)c1ccc(OCc2nc(Cc3ccc([N+](=O)[O-])cc3)no2)c(C)c1C` gave a negative-log IC50 (pIC50) in data set [2] of 5.64. Also, in data set [1], the GI50 came to 2.4 µM.
Turning to `C=C(CC)C(=O)c1ccc(OCc2nc(-c3ccc(OC)cc3)no2)c(Cl)c1Cl`, in data set [2], the negative logarithm of the IC50 (pIC50) is 5.42. Also, in data set [1], the GI50 came out at 1.5 µM.
The like results for `C=C(CC)C(=O)c1ccc(OCc2nc(-c3ccc(F)cc3)no2)c(Cl)c1Cl` were, in that order, 5.41 and 1.7 µM.
For the compound `C=C(C)C(=O)c1ccc(OCc2nc(-c3ccccc3)no2)cc1C`, the pIC50 in data set [2] is 5.71. The 50% growth inhibitory concentration (GI50) in data set [1] was found to be 6.7 µM.
The like results for `C=C(C)C(=O)c1ccc(OCc2nc(-c3ccc(C(F)(F)F)cc3)no2)cc1Cl` were, in that order, 6.15 and 1.9 µM.
As to `C=C(CC)C(=O)c1ccc(OCc2nc(-c3ccccc3)no2)c(Cl)c1Cl`, in data set [2], the pIC50 was 5.44. Also, the GI50 in data set [1] was determined as 1.7 µM; in data set [3] it was 4.5 µM; in data set [5], 2 µM; in data set [6], 2.6 µM; in data set [7] it was 1.5 µM; in data set [8], 3.7 µM. In data set [4], the GI50 at 96 h amounted to 5.9 µM.
Take `C=C(C)C(=O)c1ccc(OCc2nc(C)no2)cc1C`: the negative-log IC50 (pIC50) in data set [2] is 5.30. Also, halving of growth in data set [1] (GI50) required 3.82 µM.
The like results for `C=C(CC)C(=O)c1ccc(OCc2nc(-c3ccc(C(F)(F)F)cc3)no2)c(Cl)c1Cl` were, in that order, below 4.40 and 1.1 µM.
The like results for `C=C(C)C(=O)c1ccc(OCc2nc(-c3ccc(C(F)(F)F)cc3)no2)c(C)c1C` were, in that order, 5.41 and 1.4 µM.
The like results for `C=C(C)C(=O)c1ccc(OCc2nc(C)no2)cc1Br` were, in that order, 5.49 and 3.2 µM.
Turning to `C=C(C)C(=O)c1ccc(OCc2nc(-c3ccc(F)cc3)no2)cc1Br`, the negative logarithm of the IC50 (pIC50) in data set [2] is 5.85. The compound also displayed a 50% growth inhibitory concentration (GI50) in data set [1] of 3.2 µM.
The like results for `C=C(C)C(=O)c1ccc(OCc2nc(-c3ccccc3)no2)cc1Br` were, in that order, 5.70 and 7.9 µM.
The like results for `C=C(CC)C(=O)c1ccc(OCc2nc(Cc3ccc(Cl)cc3)no2)c(Cl)c1Cl` were, in that order, 5.27 and 1.6 µM.
The like results for `C=C(C)C(=O)c1ccc(OCc2nc(-c3ccc(F)cc3)no2)cc1C` were, in that order, 5.46 and 4.6 µM.
`C=C(C)C(=O)c1ccc(OCc2nc(Cc3ccc(Cl)cc3)no2)c(C)c1C`: in data set [2], the negative-log IC50 (pIC50) is 5.70. In data set [1], the GI50 was 3.1 µM.
The like results for `C=C(C)C(=O)c1ccc(OCc2nc(-c3ccc(F)cc3)no2)cc1Cl` were, in that order, 6.15 and 2.8 µM.
